Source: ChEMBL document CHEMBL1140915, “Second-generation highly potent and selective inhibitors of the hepatitis C virus NS3 serine protease” (J Med Chem, 2009)

Assays:
[1] = Drug level in rat liver after 6 hrs; format: ADME, tissue-based; conditions: read-out: Drug uptake
Method in brief: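 In rat, compound level in liver was measured 6 h after dosing in 0.4% MC and reported as ng/g tissue.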

[2] = Half life in monkey at 1 mg/kg, iv administered with 0.4% hydroxypropyl methylcellulose; format: ADME, organism-based, Macaca mulatta; design: dose 1 mg/kg, route intravenous; conditions: rhesus monkey, in vivo
[3] = AUC in monkey at 1 mg/kg, iv administered with 0.4% hydroxypropyl methylcellulose; format: ADME, organism-based, Macaca mulatta; design: dose 1 mg/kg, route intravenous; conditions: rhesus monkey, in vivo
[4] = AUC in rat at 10 mg/kg, po administered with 20% HPBCD; format: ADME, organism-based; design: dose 10 mg/kg, route oral; conditions: plasma
[5] = Half life in dog at 2 mg/kg, iv administered with 0.4% hydroxypropyl methylcellulose; format: ADME, organism-based, Canis lupus familiaris; design: dose 2 mg/kg, route intravenous; conditions: in vivo
[6] = Half life in rat at 3 mg/kg, iv administered with 0.4% hydroxypropyl methylcellulose; format: ADME, organism-based; design: dose 3 mg/kg, route intravenous; conditions: in vivo
[7] = AUC in rat at 10 mg/kg, po administered with 0.4% hydroxypropyl methyl cellulose; format: ADME, organism-based; design: dose 10 mg/kg, route oral; conditions: in vivo
[8] = AUC in dog at 2 mg/kg, iv administered with 0.4% hydroxypropyl methylcellulose; format: ADME, organism-based, Canis lupus familiaris; design: dose 2 mg/kg, route intravenous; conditions: in vivo
[9] = AUC in monkey at 3 mg/kg, po administered with 0.4% hydroxypropyl methylcellulose; format: ADME, organism-based, Macaca mulatta; design: dose 3 mg/kg, route oral; conditions: rhesus monkey, in vivo
[10] = AUC in dog at 3 mg/kg, po administered with 0.4% hydroxypropyl methylcellulose; format: ADME, organism-based, Canis lupus familiaris; design: dose 3 mg/kg, route oral; conditions: in vivo
[11] = Bioavailability in dog at 3 mg/kg, po administered with 0.4% hydroxypropyl methylcellulose; format: ADME, organism-based, Canis lupus familiaris; conditions: in vivo
[12] = Bioavailability in monkey at 3 mg/kg, po administered with 0.4% hydroxypropyl methylcellulose; format: ADME, organism-based, Macaca mulatta; conditions: rhesus monkey, in vivo
[13] = Inhibition of HCV NS3 protease in absence of human serum; design: species or system Hepacivirus hominis
Method in brief: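 Continuous enzymatic assay using NS4A-tethered single-chain HCV NS3 serine protease, without human serum. Ki* is the equilibrium constant, which includes the reversible covalent ketone–serine bond. Compounds were tested as P1 diastereomer mixtures (2:1 to 1:2) that equilibrate rapidly under assay conditions.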

[14] = Selectivity for HCV NS3 protease over human neutrophil elastase
Method in brief: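 Compounds were also assayed against human neutrophil elastase. Selectivity is expressed as the HNE/HCV ratio of the two enzyme potencies.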

[15] = Bioavailability in rat at 10 mg/kg, po administered with 0.4% hydroxypropyl methylcellulose; format: ADME, organism-based; conditions: in vivo
[16] = AUC in rat at 3 mg/kg, iv administered with 0.4% hydroxypropyl methylcellulose; format: ADME, organism-based; design: dose 3 mg/kg, route intravenous; conditions: in vivo
Hepatitis C virus = assay: Antiviral activity against HCV assessed as inhibition of virus replication by cell based assay in absence of human serum; format: functional, Hepacivirus hominis
Method in brief: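 Replicon-based cellular assay run without human serum. EC90 is the concentration that inhibits replicon replication by 90%. Compounds were tested as rapidly equilibrating P1 diastereomer mixtures.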

concentration at 6 h [1]: 1800 ng/g | half-life [2]: 2.3 h | AUC [3]: 0.7 µM·h | AUC [4]: 1.2 µM·h | half-life [5]: 2.7 h | half-life [6]: 7.4 h | AUC [7]: 0.9 µM·h | AUC [8]: 2.2 µM·h | AUC [9]: 0.1 µM·h | AUC [10]: 1.2 µM·h | bioavailability [11]: 35% | bioavailability [12]: 4% | Ki [13]: 4 nM | Ratio [14]: 7100 | bioavailability [15]: 22% | AUC [16]: 1.6 µM·h | EC90 (Hepatitis C virus): 30 nM
SMILES: C=CCNC(=O)C(=O)C(CC1CC1)NC(=O)[C@@H]1[C@@H]2[C@H](CN1C(=O)[C@@H](NC(=O)NC(CN1C(=O)CC(C)(C)CC1=O)C(C)(C)C)C(C)(C)C)C2(C)C (single isomer, unassigned)
